≈ marks a conversion by molar mass, not a printed value.
Tests used:
[1] = MIC ratio measured as the mean MICs of gram-positive bacteria; type: functional
Method in brief: (§1)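 Geometric mean of the MICs (µg/mL) over the Gram-negative or the Gram-positive strains of the 10-organism microtitration panel, calculated separately for each class.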

Streptococcus pneumoniae = test: Antibacterial activity was determined against gram positive organism, Streptococcus pneumoniae (SV-1); type: functional
Method in brief: (§2)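 MIC by standard microtitration against a panel of 10 representative Gram-negative and Gram-positive organisms; values reported in µg/mL.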

Pseudomonas aeruginosa = test: Antibacterial activity was determined against gram negative organism, Pseudomonas aeruginosa (UI-18); type: functional; method in brief: as §2
Staphylococcus aureus [2] = test: Antibacterial activity was determined against gram positive organism, Staphylococcus aureus (UC76); type: functional; method in brief: as §2
Klebsiella pneumoniae = test: Antibacterial activity was determined against gram negative organism, K. pneumoniae (MGH-2); type: functional; method in brief: as §2
Mus musculus [3] = test: In vivo subcutaneous protective dose was determined in female charles river CD-1 mice infected with Escherichia coli (vogel); type: functional; settings: sc, read-out: PD50
Method in brief: (§3)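 Acute lethal systemic infection model in mice; drug given by subcutaneous injection; potency read out as median protective dose (PD50), in mg/kg.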

Streptococcus pyogenes = test: Antibacterial activity was determined against gram positive organism, Streptococcus pyogenes (C203); type: functional; method in brief: as §2
Mus musculus [4] = test: In vivo subcutaneous protective dose was determined in female charles river CD-1 mice infected with Streptococcus pneumoniae; type: functional; settings: sc, read-out: PD50; method in brief: as §3
Bacteria = test: Antibacterial activity was determined against gram negative organism, Providencia rettgeri. (M1771); type: functional; method in brief: as §2
Enterobacter cloacae = test: Antibacterial activity against gram negative organism, […] (MA2646); type: functional
Mus musculus [5] = test: In vivo oral protective dose was determined in female charles river CD-1 mice infected with Streptococcus pneumoniae; type: functional; settings: read-out: PD50
Method in brief: (§4)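 Acute lethal systemic infection model in mice; drug given orally by gavage; potency read out as median protective dose (PD50), in mg/kg.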

Mus musculus [6] = test: In vivo oral protective dose was determined in female charles river CD-1 mice infected with Escherichia coli (vogel); type: functional; settings: for ED50: Mus musculus, po, read-out: PD50; method in brief: as §4
Escherichia coli = test: Antibacterial activity was determined against gram negative organism, E. coli(vogel); type: functional; method in brief: as §2
[7] = MIC ratio measured as the mean MICs of gram-negative bacteria; type: functional; method in brief: as §1
[8] = target: DNA gyrase (Escherichia coli) (UniProt P0AES6+P0AES4)
Staphylococcus aureus [9] = test: Antibacterial activity was determined against gram positive organism, Staphylococcus aureus (H228); type: functional; method in brief: as §2
Enterococcus faecalis = test: Antibacterial activity was determined against gram positive organism, Streptococcus faecalis (MGH-2); type: functional; method in brief: as §2

SMILES	Ratio [1]	MIC (Streptococcus pneumoniae)	MIC (Pseudomonas aeruginosa)	MIC (Staphylococcus aureus [2])	MIC (Klebsiella pneumoniae)	ED50 (Mus musculus [3])	MIC (Streptococcus pyogenes)	ED50 (Mus musculus [4])	MIC (Bacteria)	MIC (Enterobacter cloacae)	ED50 (Mus musculus [5])	ED50 (Mus musculus [6])	MIC (Escherichia coli)	Ratio [7]	DNA cleavage [8]	MIC (Staphylococcus aureus [9])	MIC (Enterococcus faecalis)	PD50 (Mus musculus [6])
Cc1c(F)c(N2CCNC(C)C2)cc2c1c(=O)c(C(=O)O)cn2C1CC1 (configuration not stated) [GREPAFLOXACIN]	2.07	0.025 µg/mL (≈ 0.0696 µM)	0.8 µg/mL (≈ 2.23 µM)	0.025 µg/mL (≈ 0.0696 µM)	0.05 µg/mL (≈ 0.139 µM)	0.5 mg/kg	0.05 µg/mL (≈ 0.139 µM)	8 mg/kg	0.2 µg/mL (≈ 0.556 µM)	0.025 µg/mL (≈ 0.0696 µM)	24 mg/kg	1.5 mg/kg	0.013 µg/mL (≈ 0.0362 µM)	0.6	3.75 µg/mL	0.1 µg/mL (≈ 0.278 µM)	0.1 µg/mL (≈ 0.278 µM)	
NC1CCN(c2cc3c(cc2F)c(=O)c(C(=O)O)cn3C2CC2)C1 (configuration not stated)	0.075	0.1 µg/mL (≈ 0.302 µM)	0.2 µg/mL (≈ 0.604 µM)			0.5 mg/kg			0.1 µg/mL (≈ 0.302 µM)			3.4 mg/kg	0.025 µg/mL (≈ 0.0754 µM)	0.057	0.1 µg/mL			3.4 mg/kg
O=C(O)c1cn(C2CC2)c2c(Cl)c(N3CCNCC3)c(F)cc2c1=O	0.13	0.1 µg/mL (≈ 0.273 µM)	0.4 µg/mL (≈ 1.09 µM)	0.05 µg/mL (≈ 0.137 µM)	0.05 µg/mL (≈ 0.137 µM)		0.2 µg/mL (≈ 0.547 µM)		0.1 µg/mL (≈ 0.273 µM)	0.025 µg/mL (≈ 0.0683 µM)			0.025 µg/mL (≈ 0.0683 µM)	0.066	0.5 µg/mL	0.1 µg/mL (≈ 0.273 µM)	0.4 µg/mL (≈ 1.09 µM)	
O=C(O)c1cn(C2CC2)c2cc(N3CCNCC3)c(F)cc2c1=O [CIPROFLOXACIN]			0.4 µg/mL (≈ 1.21 µM)	0.2 µg/mL (≈ 0.604 µM)		0.25 mg/kg	0.8 µg/mL (≈ 2.41 µM)	19 mg/kg	0.05 µg/mL (≈ 0.151 µM)		100 mg/kg	1 mg/kg					0.8 µg/mL (≈ 2.41 µM)	
NC1CCN(c2c(F)cc3c(=O)c(C(=O)O)cn(C4CC4)c3c2F)C1 (configuration not stated)	0.044	0.05 µg/mL (≈ 0.143 µM)		0.013 µg/mL (≈ 0.0372 µM)		0.4 mg/kg		6 mg/kg	0.05 µg/mL (≈ 0.143 µM)		15 mg/kg	1 mg/kg	0.013 µg/mL (≈ 0.0372 µM)	0.029	0.25 µg/mL			
Cc1c(F)c(N2CCC(N)C2)cc2c1c(=O)c(C(=O)O)cn2C1CC1 (configuration not stated)	0.05	0.013 µg/mL (≈ 0.0376 µM)	0.4 µg/mL (≈ 1.16 µM)	0.025 µg/mL (≈ 0.0724 µM)	0.1 µg/mL (≈ 0.29 µM)	0.7 mg/kg	0.025 µg/mL (≈ 0.0724 µM)		0.1 µg/mL (≈ 0.29 µM)	0.05 µg/mL (≈ 0.145 µM)		9.5 mg/kg	0.025 µg/mL (≈ 0.0724 µM)	0.087	0.38 µg/mL	0.1 µg/mL (≈ 0.29 µM)	0.4 µg/mL (≈ 1.16 µM)	
CCn1cc(C(=O)O)c(=O)c2cc(F)c(N3CCNCC3)c(F)c21	0.27	3.1 µg/mL (≈ 9.19 µM)	0.8 µg/mL (≈ 2.37 µM)	0.4 µg/mL (≈ 1.19 µM)	0.1 µg/mL (≈ 0.296 µM)		3.1 µg/mL (≈ 9.19 µM)		0.2 µg/mL (≈ 0.593 µM)	0.1 µg/mL (≈ 0.296 µM)			0.1 µg/mL (≈ 0.296 µM)	0.17	2.5 µg/mL	1.6 µg/mL (≈ 4.74 µM)	1.6 µg/mL (≈ 4.74 µM)	
CC1CN(c2cc3c(cc2F)c(=O)c(C(=O)O)cn3-c2ccc(F)cc2F)CCN1 (configuration not stated) [TEMAFLOXACIN]	0.087	0.1 µg/mL (≈ 0.24 µM)	1.6 µg/mL (≈ 3.83 µM)	0.025 µg/mL (≈ 0.0599 µM)	0.1 µg/mL (≈ 0.24 µM)		0.1 µg/mL (≈ 0.24 µM)		0.2 µg/mL (≈ 0.479 µM)	0.05 µg/mL (≈ 0.12 µM)			0.05 µg/mL (≈ 0.12 µM)	0.15	0.75 µg/mL	0.1 µg/mL (≈ 0.24 µM)	0.2 µg/mL (≈ 0.479 µM)	
CCNCC1CCN(c2cc3c(c(C)c2F)c(=O)c(C(=O)O)cn3CC)C1 (configuration not stated)	1.06	0.8 µg/mL (≈ 2.13 µM)	25 µg/mL (≈ 66.6 µM)	0.4 µg/mL (≈ 1.07 µM)	6.3 µg/mL (≈ 16.8 µM)		1.6 µg/mL (≈ 4.26 µM)		12.5 µg/mL (≈ 33.3 µM)	3.1 µg/mL (≈ 8.26 µM)			1.6 µg/mL (≈ 4.26 µM)	6.28	3 µg/mL	1.6 µg/mL (≈ 4.26 µM)	1.6 µg/mL (≈ 4.26 µM)	
CCn1cc(C(=O)O)c(=O)c2cc(F)c(N3CCC(N)C3)c(F)c21 (configuration not stated)	0.27	0.4 µg/mL (≈ 1.19 µM)	0.4 µg/mL (≈ 1.19 µM)	0.1 µg/mL (≈ 0.296 µM)	0.2 µg/mL (≈ 0.593 µM)		0.2 µg/mL (≈ 0.593 µM)		0.2 µg/mL (≈ 0.593 µM)	0.1 µg/mL (≈ 0.296 µM)			0.1 µg/mL (≈ 0.296 µM)	0.17	2.5 µg/mL	0.4 µg/mL (≈ 1.19 µM)	0.4 µg/mL (≈ 1.19 µM)	
